Test system: MS2 coat protein
Test: apparent Kd, MS2 coat protein; higher = weaker binding; RNA-MaP array; FMN 200 µM where present
Summary of the method: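 Two titrations, one without ligand and one with constant ligand, were run with SNAP-549-labelled MS2 coat protein from 0.7 or 1.5 nM, doubling to 3 µM. The targets were designs transcribed by stalled E. coli RNA polymerase on Illumina sequencing-chip clusters, in 100 mM Tris-HCl pH 7.5, 80 mM KCl, 4 mM MgCl2, BSA, DTT, yeast tRNA and Tween-20. The apparent Kd is the median of filtered per-cluster binding-curve fits, with green signal normalised to red-channel RNA signal and control-cluster median Fmax.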

[1] = designed as: ON switch for flavin mononucleotide, no ligand
[2] = ligand present: flavin mononucleotide, designed as: ON switch for flavin mononucleotide
[3] = designed as: OFF switch for flavin mononucleotide, no ligand
[4] = ligand present: flavin mononucleotide, designed as: OFF switch for flavin mononucleotide

| Sequence | apparent Kd [1] [nM] | apparent Kd [2] [nM] | apparent Kd [3] [nM] | apparent Kd [4] [nM] |
| --- | --- | --- | --- | --- |
| AGUUAAUAUCGAGGAUAUCCUCAUAGACAUGAGGAUCACCCAUGUUAACAUGGAGAAGGCGAUAUUAACAGCAUGUUACAUGCA | 231 | 26.8 | – | – |
| AGUUAAUAUCGAGGAUAUCCUCUACCACAUGAGGAUCACCCAUGUAUGCAUGGAGAAGGCGAUAUUAACAGCAUGUUACAUGCA | 157 | 8.62 | – | – |
| AGUUAAUAUCGAGGAUAUGUCUAGACACAUGAGGAUCACCCAUGUAUGUGUAUAGAAGGCGAUAUUAACAGCAUGUUACAUGCC | 37.2 | 15.6 | – | – |
| AGUUGAAAUACAGGAUAUAUAUUAUUUUUAUUUAUAGAAGGGUAAUCACAUGAGGAUCACCCAUGUAUAUACGAGGAAGAAGAG | 292 | 263 | – | – |
| AGUUGGCGAGGAUAUACAUGAGGAUCACCCAUGUGAAGAAGAAUAGUGAGGAAGAAAAGUAGAAGGCGCUGACA | – | – | 47 | 260 |
| AGUUGUUCAGGAUAUGAUGAAUAUUACAUGAGGAUCACCCAUGUAGAUCCUGAAUAUGAAUCAGAAGGGAAUAUUU | – | – | 15.3 | 32.5 |
| AGUUUUGUACAUGAGGAUCACCCAUGUUAAUAUGUGGUAGUCAGAAGGCAUUGAUAGAGUUUUAAUGAGGAUAUGAAUAUUCUG | 31.8 | 32.3 | – | – |
| AUAAAACAUGAGGAUCACCCAUGUCAACAAAGUCGAGGAUAUGGGUAAAUAAAAUAAGAACCAGAAGGCGAAUAAU | 597 | 132 | – | – |
| AUAAAACAUGAGGAUCACCCAUGUCAGGAUAUACGAUAUUAAAUUUAAUAUAUUUAUAGUAGAAGGGACAAAUA | – | – | 50.4 | 55 |
| AUAAAACAUGAGGAUCACCCAUGUCAGUUAUCAUGAGGAUAUCCGCCGACCCGGGCGUAAGGAGAAGGCAUAUAAU | 39.3 | 20.1 | – | – |
| AUAAAGUGAGGAUAUACAUGAGGAUCACCCAUGUGAAAGUCUAAAAAAAUGACAAAAAGUAGAAGGCACAAAUA | – | – | 23.8 | 24.3 |
| AUAAAUAAGCAAGGAUAUUGUUUAAAUAAAUAACAAGAAGGUGCAGUUAAUUUCUCAAAACAUGAGGAUCACCCAUGUAUUUAA | 42.4 | 21.8 | – | – |
| AUAAUACAUGAGGAUCACCCAUGUAAUUUAACUUGUAAGAUCAAGGAUAUCAGCUCGUUUAGAGCUGAGAAGGUGAUCACAUGU | 187 | 292 | – | – |
| AUAAUGCGAGGAUAUACAUGAGGAUCACCCAUGUAAUUCAAUCGGAGAGCCACAUUACGUAGAAGGUGCAUUAA | – | – | 17 | 23 |
| AUAAUGCGUGCUACGCAAAAUAACGCAGAAGGCCAACAUGAGGAUCACCCAUGUAAAAGAAAGAUGGAGGAUAUGCGGUUUGGC | 51 | 6.74 | – | – |
| AUAAUUUUAUAUAUCUUUUUUAUCAGAAGGCAUAACAUGAGGAUCACCCAUGUAUAUUAUAGUUAUGAGGAUAUGAUUUAGUUA | – | – | 10.2 | 11.4 |
| AUACAAUUUCGAGGAUAUCGGUGAUAAAUAAUACGAGAAGGCGAUGAAAGAUAUAAUCCUAUUUACAUGAGGAUCACCCAUGUU | 34.8 | 31.1 | – | – |
| AUACACUUUCGAGGAUAUCGGUGAUAAAUUUUACGAGAAGGCGAUAAAAGAUAUAAUCUUAUAUACAUGAGGAUCACCCAUGUU | 27.3 | 25.1 | – | – |
| AUACAUGAGGAUCACCCAUGUAAUUAAUUAAUUAAUAAGAUCUAGGAUAUCAGCUCGAUUAGAGCUGAGAAGGAGAUCACAUGU | 24.2 | 14.6 | – | – |
| AUACAUGAGGAUCACCCAUGUUACAUGGUCUUGAUAUUACGUAGAAGGAUGAUAUUAUUAUUAGCAUAGGAUAUACAAUUUGUA | – | – | 57.5 | 44 |
| AUACCACGAGGAUAUCGUCUAUUUUACAUGAGGAUCACCCAUGUUAUCUUUGUAAUGUUUCGAGAAGGCGUGUUUU | – | – | 34.2 | 23.9 |
| AUACCACGAGGAUAUCGUCUAUUUUACAUGAGGAUCACCCAUGUUAUCUUUGUUUUGUUUCGAGAAGGCGUGUUUU | – | – | 25.1 | 17.1 |
| AUACGGGCCCAGAAGGUGCCAGCGAGAGCUGCACAUGAGGAUCACCCAUGUUGUCGGUGACGACGCAAGGAUAUGGGCCCGUAU | 23.4 | 6.63 | – | – |
